Sampled rows, rich in hits. Any-hit rate of the full collection: about 4.8%.
T cruzi inh – T. cruzi replication inhibition | inhibition, % (no concentration beside the values) | hit rate 1.4% among 300,000 | T. cruzi beta-gal in NIH3T3, luminescence, 90 h;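 active = mean inhibition across valid replicates above about 55%, limit read from the data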;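 note: signal also drops with host cell toxicity which is not excluded here; higher percent means less beta-gal luminescence so fewer parasites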
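Incubation – ≥90 h infection period, 3 h prior cell attachment · System – NIH/3T3 fibroblasts plus reporter T. cruzi · Doses – compound pinned at 50 nL/well, DMSO · Read-out basis – percent inhibition of parasite-derived β-gal signal · Signal – luminescent β-galactosidase signal after 60 min lysis · Also added – 5000 T. cruzi trypomastigotes/well · Medium – Low-serum DMEM with 2% FBS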
697 NFkB inh – inhibitors of the PMA/ionomycin-induced NF-kB reporter in 697 B cells | 697 B-cell NF-kB luciferase reporter, 16 h | hit rate 0.33% among 330,000 | inhibition, % at 4 µM; in the data active = inhibition above about 35%
HSF-1 act – increases HSF-1 driven luciferase reporter signal; NIH3T3-HGL HSF-1 luciferase reporter, MG132, 8 h; 100% = twice DMSO control signal; activation, % at 9 µM; hit rate 1.7% among 300,000; AID 504408;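 active = mean replicate activation of at least 50% with a set share of replicates each reaching 50%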
Jurkat NFkB inh – inhibitors of the PMA/ionomycin-induced NF-kB reporter in Jurkat cells | inhibition, % at 4 µM | PMA/ionomycin-induced NF-kB luciferase reporter, luminescence | AID 435003 | hit rate 0.53% among 330,000; in the data active = inhibition above about 50%
HSF1 inhib – HSF1 inhibition; NIH3T3-HGL HSE-luciferase, MG132-induced, luminescence 8 h; active compounds read low; hit rate 0.77% among 300,000; activity change, negative = inhibition, % at 7.5 µM (by protocol);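 active = more than half of replicate wells show activity change below -50%, luminescence cut by over half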;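 note: luciferase reports HSF-1 transcriptional activity via heat shock element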
GPR7 antagonist – blocks human GPR7 receptor signaling; P48145; GPR7-expressing cells, fluorescence antagonist assay; inhibition, % at 4.4 µM; hit rate 1.1% among 290,000; AID 1861; in the data active = inhibition above about 16%, passing the limit was not always enough;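 note: cells stimulated with the agonist NPW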
Target sequence (P48145 whole entry, looked up): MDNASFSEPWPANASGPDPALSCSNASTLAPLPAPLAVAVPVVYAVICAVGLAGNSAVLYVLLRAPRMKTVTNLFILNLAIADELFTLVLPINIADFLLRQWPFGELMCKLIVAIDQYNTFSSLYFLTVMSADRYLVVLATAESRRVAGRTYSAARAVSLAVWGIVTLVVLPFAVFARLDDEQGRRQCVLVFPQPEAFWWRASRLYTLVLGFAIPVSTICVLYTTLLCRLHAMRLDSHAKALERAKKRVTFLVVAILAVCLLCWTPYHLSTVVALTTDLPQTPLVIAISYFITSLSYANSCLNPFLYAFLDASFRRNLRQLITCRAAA
GPR7 antag conf – human GPR7 antagonism, confirmation assay | hit rate 52% among 2,400 | shares compounds with GPR7 antagonist | inhibition, % at 4.4 µM | GPR7-expressing cells, calcium fluorescence antagonist mode; in the data active = inhibition above about 24%;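 note: stimulated with the GPR7 agonist NPW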
MCHR1 antagonist – antagonizes human MCHR1, a GPR7 antagonist counter-screen | hit rate 62% among 2,400 | MCHR1-expressing cells, fluorescence antagonist assay | inhibition, % at 4.4 µM | shares compounds with GPR7 antagonist; in the data active = inhibition above about 22%
Large screens that a line does not name were inactive (follow-up assays come after a bar, where shown).

COc1ccc(/C=N\NC(=O)c2ccccc2F)cc1COc1ccc(F)cc1	none
Cc1ccccc1CNC(=O)c1ccc(CSCc2ccccc2)cc1	GPR7 antagonist 32 | GPR7 antag conf 25 | MCHR1 antagonist 48
Cc1occc1C(=O)O/N=C(\N)c1ccccc1	none
COc1ccc(N2CCN(C(=O)c3ccc(CS(=O)c4cccc(C)c4)o3)CC2)cc1 (stereo not drawn)	none
C=Cn1cc[n+](CC(=O)c2ccc(Br)cc2)c1	none
CC(C(=O)Nc1c2c(cc3c1CCC3)CCC2)N1CCCC1 (stereo not drawn)	GPR7 antagonist 32.1 | GPR7 antag conf inactive | MCHR1 antagonist 28.2
O=C1c2nccnc2C(=O)N1Cc1ccccc1	none (no result: T cruzi inh, 697 NFkB inh, Jurkat NFkB inh, GPR7 antagonist)
CC(C)(C)c1ccc(C(=O)CCC(=O)OCC(=O)NCCc2ccc(S(N)(=O)=O)cc2)cc1	none (no result: T cruzi inh, HSF-1 act, HSF1 inhib, GPR7 antagonist)
COc1ccc(S(=O)(=O)Nc2ccc(-c3ccc4nnc(C)n4n3)cc2)c(OC)c1	none (no result: T cruzi inh, HSF-1 act, HSF1 inhib, GPR7 antagonist)
CCn1c(CNc2ccc(Cl)cc2)nnc1SCCN1CCCCC1	none (no result: GPR7 antagonist) | MCHR1 antagonist inactive
CCCCOc1ccc(S(N)(=O)=O)cc1	none
COc1ccc(-c2nnc(SC(C)C(=O)NCc3ccc4c(c3)OCO4)n2Cc2ccco2)cc1 (stereo not drawn)	GPR7 antagonist 48 | GPR7 antag conf 39 | MCHR1 antagonist 23
CC(Sc1ccc(Cl)cc1)C(=O)NNC(=O)c1csc(N2CCOCC2)n1 (stereo not drawn)	none
CC(C)NS(=O)(=O)c1ccc(CCC(=O)N2CCCCC2)cc1	GPR7 antagonist 22.5 | GPR7 antag conf inactive | MCHR1 antagonist inactive
O=C(Cc1ccc([N+](=O)[O-])cc1)Nc1ccc2c(c1)CCC2	GPR7 antagonist 22 | GPR7 antag conf inactive | MCHR1 antagonist 27
COC(=O)C1=C(C)N(Cc2ccccc2)C(=NCc2ccccc2)N[C@H]1c1cccc(F)c1	GPR7 antagonist 51 | GPR7 antag conf 55 | MCHR1 antagonist 59
Cn1cnc(S(=O)(=O)N2CCN(C(c3ccc(F)cc3)c3ccc(F)cc3)CC2)c1	none
O=C(CCn1cnnn1)Nc1ccc(F)cc1	none
CCN1/C(=C/c2ccc3ccccc3[n+]2CCCS(=O)(=O)[O-])C=Cc2cc(C)ccc21	none (no result: 697 NFkB inh, Jurkat NFkB inh)
O=C(CSc1nnc(-c2ccc(Cl)cc2)n1Cc1ccco1)Nc1ccc2c(c1)OCCO2	none
Cn1cccc1/C=C1\SC(=S)N(Nc2ccccc2)C1=O	T cruzi inh 64.1, GPR7 antagonist 22.3 | GPR7 antag conf inactive | MCHR1 antagonist 23.2
COc1ccc(/C=C/c2ccc3cccc(O)c3n2)c(OC)c1OC	GPR7 antagonist 32.5 | GPR7 antag conf inactive | MCHR1 antagonist 62.0
COCCCn1c(=O)/c(=C\c2ccc(OC(F)F)c(OC)c2)s/c1=C(/C#N)C(=O)NCCOC	none
CCOc1ccc([N+](=O)[O-])c(N)c1	GPR7 antagonist 28 | GPR7 antag conf inactive | MCHR1 antagonist inactive
Nc1ccc(C(=O)N/N=C/c2c[nH]c3ccccc23)cc1	none
Cc1ccccc1C(=O)N1CCC(C(=O)OCc2ccccc2Cl)CC1	none (no result: T cruzi inh, HSF-1 act, HSF1 inhib, GPR7 antagonist)
COc1ccc(OC)c(N(CC(=O)N2CCC(C)CC2)S(=O)(=O)c2ccccc2)c1	HSF-1 act 60, GPR7 antagonist 26 | GPR7 antag conf inactive | MCHR1 antagonist inactive
O=C(CCC1CCCCC1=O)c1ccccc1 (stereo not drawn)	none
CC1(c2ccc(OC(F)F)cc2)NC(=O)N(CC(=O)Nc2ccc(OC(F)F)cc2)C1=O (stereo not drawn)	GPR7 antagonist 86.4 | GPR7 antag conf 88.3 | MCHR1 antagonist 86.5
CCOC(=O)c1sc(NC(=O)CC(C)c2ccccc2)nc1C (stereo not drawn)	GPR7 antagonist 34.0 | GPR7 antag conf 37.3 | MCHR1 antagonist 27.7
CS/C(=C\[N+](=O)[O-])Nc1ccc(F)cc1	GPR7 antagonist 23 | GPR7 antag conf inactive | MCHR1 antagonist inactive
C/C(=C\c1ccc(N)cc1)c1nc2ccccc2[nH]1	none
O=C(/C=C/c1ccc[nH]1)c1ccccc1	none
COc1ccccc1NC(=O)c1nc(S(=O)(=O)Cc2ccccc2)ncc1Cl	HSF1 inhib -87, GPR7 antagonist 32 | GPR7 antag conf 41 | MCHR1 antagonist 30
COc1ccc(OC)c(NS(=O)(=O)c2c(C(=O)N3CCCCCC3)c(C)n(C)c2C)c1	GPR7 antagonist 44.6 | GPR7 antag conf 27.8 | MCHR1 antagonist inactive
CC1CCN(S(=O)(=O)c2cccc(C(=O)Nc3nncs3)c2)CC1	none
COCCNC(=S)Nc1ccc(S(=O)(=O)Nc2ncccn2)cc1	GPR7 antagonist 25 | GPR7 antag conf inactive | MCHR1 antagonist inactive
Cc1cccc(N(CC(=O)Nc2ccccc2F)S(C)(=O)=O)c1	GPR7 antagonist 27 | GPR7 antag conf inactive | MCHR1 antagonist inactive
CC(Oc1ccc(Cl)cc1)C(=O)Nc1ccc(S(=O)(=O)Nc2nccs2)cc1 (stereo not drawn)	GPR7 antagonist 23.6 | GPR7 antag conf inactive | MCHR1 antagonist inactive
CCCNC(=O)COc1coc(CN2CCN(c3cccc(Cl)c3)CC2)cc1=O	none
CCCCn1c(=N)n(CC(O)COc2ccc(C)cc2)c2ccccc21 (stereo not drawn)	GPR7 antagonist 36 | GPR7 antag conf 28 | MCHR1 antagonist 39
COc1ccc(CC2(CO)CCN(Cc3nc(C(C)C)cs3)CC2)cc1	T cruzi inh 68, GPR7 antagonist 25 | GPR7 antag conf inactive | MCHR1 antagonist 40
COc1ccc(-c2noc(CN3CCCCC3c3nccn3C)n2)cc1 (stereo not drawn)	GPR7 antagonist 41.5 | GPR7 antag conf 35.4 | MCHR1 antagonist inactive
CC(=O)c1cccc(NS(=O)(=O)c2ccc(-c3cnc(C4CC4)o3)cc2)c1	none
COc1cccc(CNC(=O)C2=Cc3cccc(OC)c3OC2)c1	GPR7 antagonist 33 | GPR7 antag conf inactive | MCHR1 antagonist inactive
Cc1ccc(C)c(NC(=O)C(Sc2ncnc3ccccc23)c2ccccc2)c1 (stereo not drawn)	none
COc1ccc(-n2nnnc2SCC(=O)NCCc2ccccc2)cc1OC	none
CC(=O)C1=C(c2ccccc2)NC(=S)NC1c1cc(Cl)c(OC(C)C)c(Cl)c1 (stereo not drawn)	T cruzi inh 60.9, GPR7 antagonist 28.7 | GPR7 antag conf 56.2 | MCHR1 antagonist 57.5

Assay outcomes from PubChem.
